Assay results gathered from unrelated publications.
Protocols differ between the studies behind these lines.
Target: High affinity nerve growth factor receptor (NTRK1, Homo sapiens, UniProt P04629)

Compound	test	setting	quantity	value
Cn1cc(-c2cc(F)cc(N3CCn4c(cc5c4CCCC5)C3=O)c2CO)cc(Nc2ccc(N3CCN(C4COC4)CC3)cn2)c1=O	enzyme activity, inhibitor	0.1 µM	inhibition	15%
C#Cc1n[nH]c2c(-c3cn([C@@H](C)c4ccccn4)c(=O)[nH]c3=O)cc(F)cc12	enzyme activity, inhibitor	0.1 µM	inhibition	11.2%
O=c1[nH]c2ccccc2n1C1CCN(Cc2ccc(-c3[nH]c4cc5ncnc5cc4nc3-c3ccccc3)cc2)CC1	cell-free assay	0.5 µM	remaining signal	99.4%
Nc1ncc(-c2nc(N3CCOCC3)nc(N3CCOCC3)n2)c(C(F)F)n1	cell-free assay, competition with immobilised ligand	10 µM	remaining binding	78%
CC(C)(C)c1cc(C=C(C#N)C#N)cc(Br)c1O	enzyme activity, inhibitor	0.5 µM	remaining activity	100%
COc1ncccc1-c1cnn2ccc(N3CCN(C(=O)OC(C)C)CC3)nc12	binding, competition with immobilised ligand	1 µM	remaining binding	61%
Cc1nn(C)cc1-c1nc2c(N3CCN(Cc4ccc(Cl)cc4)CC3)c(Cl)cnc2[nH]1	binding, competition with immobilised ligand	1 µM	remaining binding	80%
COc1cc(Nc2ncc(F)c(Nc3ccc4c(n3)NC(=O)C(C)(C)O4)n2)cc(OC)c1OC	binding	10 µM	inhibition	100%
C#Cc1n[nH]c2c(-c3cn([C@@H](C)c4ccccc4)c(=O)[nH]c3=O)cc(F)cc12	enzyme activity, inhibitor	0.1 µM	inhibition	5%
Cn1cc(-c2cccc(N3CCc4c(sc5c4CC(C)(C)C5)C3=O)c2CO)cc(Nc2ccncn2)c1=O	enzyme activity, inhibitor	1 µM	inhibition	11%
Cn1cncc1[C@](O)(COc1ccc(C#N)cc1-c1ccc(OC(F)(F)F)cc1)c1ccc(C#N)cc1	cell-free assay, competition with immobilised ligand	1 µM	remaining binding	91%
